# Source: ChEMBL document CHEMBL5661970 (Cancer Res, 2006)
# Calls of active or inactive are those of the source. The rule behind the calls is not given here.
# Assays:
# [1] = biological target: Insulin receptor (Homo sapiens, UniProt P06213); assay: Inhibition of insulin-R (unknown origin) in presence of ATP
# Procedure, shortened: (§1)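 Cell-free kinase assay using recombinant tyrosine kinases with 1 μmol/L ATP, run in quadruplicate. IC50 values determined.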
# [2] = Cmax in F344/N JcL-rnu athymic rat at 1 mg/kg, po measured upto 72 hrs by HPLC-MS/MS analysis; assay type: ADME, organism-based; conditions: in vivo
# Procedure, shortened: (§2)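 Female F344/N JcL-rnu rats, four per group, single p.o. dose suspended in 0.5% methyl cellulose. Tail-vein blood sampled at set times to 72 h. Serum spiked with internal standard, deproteinated with acetonitrile, analysed by HPLC-MS/MS. Parameters derived by noncompartmental analysis.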
# [3] = test system: OVCAR-3; assay: Antitumor activity against human OVCAR-3 cells xenografted in gamma-irradiation induced RH-rnu/rnu athymic rat assessed as tumor growth inhibition at 1.0 mg/kg, po administered once daily for 2 weeks and measured on day 14 relative to control; assay type: functional; conditions: OVCAR-3, light or radiation study, 336 h, read-out: TGI
# Procedure, shortened: (§3)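 Rats were γ-irradiated with 7 Gy whole body, and 24 h later received s.c. tumor cells. Fragments (20-30 mg) from ~1,500 mm3 tumors were then implanted s.c. into irradiated athymic rats. Oral dosing at 0.2 or 1 mg/kg or vehicle ran once daily for 2 weeks from day 0. Tumors were measured with calipers twice weekly (length×width²×0.5). TGI% was taken versus vehicle on day 14 (BxPC-3: day 13), with an unpaired t test on RTV.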
# [4] = biological target: Mitogen-activated protein kinase 1 (Homo sapiens, UniProt P28482); assay: Inhibition of ERK2 phosphorylation in VEGF-stimulated serum-starved human HUVEC cells by immunoblotting analysis; assay type: cell-based
# Chain of Mitogen-activated protein kinase 1 (P28482 whole entry): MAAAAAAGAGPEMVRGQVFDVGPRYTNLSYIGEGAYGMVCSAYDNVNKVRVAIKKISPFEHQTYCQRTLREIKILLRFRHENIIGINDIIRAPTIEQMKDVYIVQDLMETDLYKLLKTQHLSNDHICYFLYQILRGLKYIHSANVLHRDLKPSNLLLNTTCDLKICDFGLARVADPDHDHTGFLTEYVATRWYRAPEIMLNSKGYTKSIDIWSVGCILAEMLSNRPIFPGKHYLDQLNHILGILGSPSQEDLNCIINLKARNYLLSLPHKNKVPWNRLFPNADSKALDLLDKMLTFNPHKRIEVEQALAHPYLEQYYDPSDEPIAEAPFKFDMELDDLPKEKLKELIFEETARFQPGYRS
# Procedure, shortened: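 HUVECs serum-starved, treated with inhibitor (DMSO stock diluted in medium), then stimulated with VEGF. Lysates run on SDS-PAGE and immunoblotted with anti-phospho-p44/42 MAPK antibody. Four independent experiments.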
# [5] = Tmax in F344/N JcL-rnu athymic rat at 5 mg/kg, po measured upto 72 hrs by HPLC-MS/MS analysis; assay type: ADME, organism-based; conditions: in vivo; procedure, shortened: as §2
# [6] = test system: HUVEC; assay: Inhibition of cell migration in VEGF-induced serum-starved human HUVEC cells at >= 10 nmol/L incubated for 22 hrs by calcein AM staining based fluorescence plate reader analysis; assay type: functional
# Procedure, shortened: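 HUVECs starved 5 h in EBM-2 with 0.1% BSA, placed in upper chamber of microchamber plate; lower chamber held 10 ng/mL VEGF, 0.1% FBS, 0.1% BSA. Compound in both chambers. After 22 h, migrated cells stained with 4 μg/mL calcein AM, read at 485/530 nm; 100%/0% set with/without VEGF in 0.1% DMSO; n = 10.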
# [7] = Apparent oral volume of distribution in F344/N JcL-rnu athymic rat at 5 mg/kg, po measured upto 72 hrs by HPLC-MS/MS analysis; assay type: ADME, organism-based; conditions: in vivo; procedure, shortened: as §2
# [8] = Tmax in F344/N JcL-rnu athymic rat at 0.2 mg/kg, po measured upto 72 hrs by HPLC-MS/MS analysis; assay type: ADME, organism-based; conditions: in vivo; procedure, shortened: as §2
# [9] = Apparent oral clearance in F344/N JcL-rnu athymic rat at 0.04 mg/kg, po measured upto 72 hrs by HPLC-MS/MS analysis; assay type: ADME, organism-based; conditions: in vivo; procedure, shortened: as §2
# [10] = test system: PC-3; assay: Antitumor activity against human PC-3 cells xenografted in gamma-irradiation induced RH-rnu/rnu athymic rat assessed as tumor growth inhibition at 1.0 mg/kg, po administered once daily for 2 weeks and measured on day 14 relative to control; assay type: functional; conditions: PC-3, light or radiation study, 336 h, read-out: TGI
# [11] = test system: ZR-75-1; assay: Antitumor activity against human ZR-75-1 cells xenografted in gamma-irradiation induced RH-rnu/rnu athymic rat assessed as tumor growth inhibition at 0.2 mg/kg, po administered once daily for 2 weeks and measured on day 14 relative to control; assay type: functional; conditions: ZR-75-1, light or radiation study, 336 h, read-out: TGI
# [12] = test system: DU-145; assay: Antitumor activity against human DU-145 cells xenografted in gamma-irradiation induced RH-rnu/rnu athymic rat assessed as tumor growth inhibition at 1.0 mg/kg, po administered once daily for 2 weeks and measured on day 14 relative to control; assay type: functional; conditions: DU-145, light or radiation study, 336 h, read-out: TGI; procedure, shortened: as §3
# [13] = test system: A549; assay: Antitumor activity against human A549 cells xenografted in F344/N Jcl-rnu athymic rat assessed as reduction in number of CD31-positive cells in viable regions of tumor at 0.2 mg/kg, po administered once daily for 7 days by immunofluorescence staining analysis relative to control; conditions: time 7 day
# [14] = Cmax in F344/N JcL-rnu athymic rat at 0.2 mg/kg, po measured upto 72 hrs by HPLC-MS/MS analysis; assay type: ADME, organism-based; conditions: in vivo; procedure, shortened: as §2
# [15] = test system: DU-145; assay: Antitumor activity against human DU-145 cells xenografted in gamma-irradiation induced RH-rnu/rnu athymic rat assessed as tumor growth inhibition at 0.2 mg/kg, po administered once daily for 2 weeks and measured on day 14 relative to control; assay type: functional; conditions: DU-145, light or radiation study, 336 h, read-out: TGI; procedure, shortened: as §3
# [16] = test system: A549; assay: Antitumor activity against human A549 cells xenografted in F344/N Jcl-rnu athymic rat assessed as reduction in number of CD31-positive cells in viable regions of tumor at 0.04 mg/kg, po administered once daily for 7 days by immunofluorescence staining analysis relative to control; conditions: time 7 day
# [17] = AUC (0-infinity) in F344/N JcL-rnu athymic rat at 0.2 mg/kg, po measured upto 72 hrs by HPLC-MS/MS analysis; assay type: ADME, organism-based; conditions: in vivo
# Procedure, shortened: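 Female athymic rats, four per group, given a single oral dose suspended in 0.5% methyl cellulose in water. Tail-vein blood was drawn at set times up to 72 h. Serum was spiked with internal standard, deproteinated with acetonitrile and analysed by HPLC-MS/MS. AUCinf came from noncompartmental analysis.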
# [18] = biological target: Ephrin type-B receptor 2 (Homo sapiens, UniProt P29323); assay: Inhibition of EphB2 (unknown origin) in presence of ATP; procedure, shortened: as §1
# Chain of Ephrin type-B receptor 2 (P29323 whole entry): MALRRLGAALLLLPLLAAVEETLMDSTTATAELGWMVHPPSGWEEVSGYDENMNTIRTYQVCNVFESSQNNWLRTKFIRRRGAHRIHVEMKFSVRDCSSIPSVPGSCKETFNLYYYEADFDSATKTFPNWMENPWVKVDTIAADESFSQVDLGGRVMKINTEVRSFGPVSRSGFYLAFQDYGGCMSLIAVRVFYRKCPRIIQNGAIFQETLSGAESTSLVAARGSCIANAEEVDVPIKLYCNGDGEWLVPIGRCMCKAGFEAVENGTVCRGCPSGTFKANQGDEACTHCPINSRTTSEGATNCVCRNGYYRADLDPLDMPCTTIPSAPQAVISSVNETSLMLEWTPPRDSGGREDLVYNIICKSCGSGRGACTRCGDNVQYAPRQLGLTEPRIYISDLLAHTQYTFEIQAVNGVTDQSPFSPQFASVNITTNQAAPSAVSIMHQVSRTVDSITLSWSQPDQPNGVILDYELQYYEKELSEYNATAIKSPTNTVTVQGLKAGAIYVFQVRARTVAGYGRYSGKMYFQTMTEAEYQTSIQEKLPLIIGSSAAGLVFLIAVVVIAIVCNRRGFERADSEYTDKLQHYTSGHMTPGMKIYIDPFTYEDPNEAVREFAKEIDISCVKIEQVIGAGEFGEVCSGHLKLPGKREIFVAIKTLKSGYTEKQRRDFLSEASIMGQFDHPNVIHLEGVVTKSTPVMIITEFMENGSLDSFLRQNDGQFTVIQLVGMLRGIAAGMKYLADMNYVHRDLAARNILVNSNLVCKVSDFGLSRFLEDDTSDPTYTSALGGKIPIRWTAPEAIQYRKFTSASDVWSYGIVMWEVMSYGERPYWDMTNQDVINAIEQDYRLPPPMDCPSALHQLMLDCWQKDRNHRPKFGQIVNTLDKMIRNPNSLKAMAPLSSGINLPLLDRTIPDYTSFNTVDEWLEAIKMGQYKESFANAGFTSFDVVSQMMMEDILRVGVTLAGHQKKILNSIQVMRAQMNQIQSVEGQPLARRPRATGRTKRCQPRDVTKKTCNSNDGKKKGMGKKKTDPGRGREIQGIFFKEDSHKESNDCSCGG
# [19] = biological target: Platelet-derived growth factor receptor beta (Homo sapiens, UniProt P09619); assay: Inhibition of PDGFR-beta phosphorylation in serum starved human NHDF cells incubated for 1 hr by immunoblotting analysis; assay type: cell-based
# Procedure, shortened: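 Cells starved overnight in basic medium with 0.5% FBS, incubated 1 h with compound or 0.1% DMSO, then stimulated with human recombinant ligand for 5 min at 37°C. Lysates immunoprecipitated with receptor antibody and immunoblotted for phosphotyrosine. IC50 from nonlinear regression of percentage inhibition (n = 4).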
# [20] = test system: Calu-6; assay: Antitumor activity against human Calu-6 cells xenografted in RH-rnu/rnu athymic rat assessed as decreased microvessel density at 1 mg/kg, po administered for 14 days by immunofluorescence staining analysis relative to control; assay type: functional; parameters: scale not given: the % may be the effect or the level left; conditions: time 14 day
# [21] = test system: A549; assay: Antitumor activity against human A549 cells xenografted in F344/N Jcl-rnu athymic rat assessed as reduction in number of CD31-positive cells in viable regions of tumor at 1.0 mg/kg, po administered once daily for 7 days by immunofluorescence staining analysis relative to control; conditions: time 7 day
# [22] = test system: BXPC-3; assay: Antitumor activity against human BXPC-3 cells xenografted in gamma-irradiation induced RH-rnu/rnu athymic rat assessed as tumor growth inhibition at 0.2 mg/kg, po administered once daily for 2 weeks and measured on day 13 relative to control; assay type: functional; conditions: BXPC-3, light or radiation study, 336 h, read-out: TGI; procedure, shortened: as §3
# Chain of Insulin receptor (P06213 28-758 limits assumed): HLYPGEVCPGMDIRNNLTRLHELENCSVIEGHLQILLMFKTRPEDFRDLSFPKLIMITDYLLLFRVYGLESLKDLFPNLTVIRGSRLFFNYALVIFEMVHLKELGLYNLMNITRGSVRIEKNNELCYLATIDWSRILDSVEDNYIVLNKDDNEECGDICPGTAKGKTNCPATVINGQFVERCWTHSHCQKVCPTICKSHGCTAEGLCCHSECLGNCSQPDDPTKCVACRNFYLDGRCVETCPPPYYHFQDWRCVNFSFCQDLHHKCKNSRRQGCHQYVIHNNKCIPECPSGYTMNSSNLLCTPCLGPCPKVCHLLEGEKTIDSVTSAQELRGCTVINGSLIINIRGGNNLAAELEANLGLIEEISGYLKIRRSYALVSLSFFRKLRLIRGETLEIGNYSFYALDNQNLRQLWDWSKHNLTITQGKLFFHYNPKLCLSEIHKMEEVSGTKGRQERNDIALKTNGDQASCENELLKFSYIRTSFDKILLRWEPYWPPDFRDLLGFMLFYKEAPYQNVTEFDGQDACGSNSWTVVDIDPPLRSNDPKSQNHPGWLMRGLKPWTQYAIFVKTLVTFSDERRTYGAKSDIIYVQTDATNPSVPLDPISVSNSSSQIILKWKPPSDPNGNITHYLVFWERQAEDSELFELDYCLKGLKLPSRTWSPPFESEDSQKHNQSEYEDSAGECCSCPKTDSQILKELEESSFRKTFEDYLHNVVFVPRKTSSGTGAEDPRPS
# Chain of Insulin receptor (P06213 763-1382 limits assumed): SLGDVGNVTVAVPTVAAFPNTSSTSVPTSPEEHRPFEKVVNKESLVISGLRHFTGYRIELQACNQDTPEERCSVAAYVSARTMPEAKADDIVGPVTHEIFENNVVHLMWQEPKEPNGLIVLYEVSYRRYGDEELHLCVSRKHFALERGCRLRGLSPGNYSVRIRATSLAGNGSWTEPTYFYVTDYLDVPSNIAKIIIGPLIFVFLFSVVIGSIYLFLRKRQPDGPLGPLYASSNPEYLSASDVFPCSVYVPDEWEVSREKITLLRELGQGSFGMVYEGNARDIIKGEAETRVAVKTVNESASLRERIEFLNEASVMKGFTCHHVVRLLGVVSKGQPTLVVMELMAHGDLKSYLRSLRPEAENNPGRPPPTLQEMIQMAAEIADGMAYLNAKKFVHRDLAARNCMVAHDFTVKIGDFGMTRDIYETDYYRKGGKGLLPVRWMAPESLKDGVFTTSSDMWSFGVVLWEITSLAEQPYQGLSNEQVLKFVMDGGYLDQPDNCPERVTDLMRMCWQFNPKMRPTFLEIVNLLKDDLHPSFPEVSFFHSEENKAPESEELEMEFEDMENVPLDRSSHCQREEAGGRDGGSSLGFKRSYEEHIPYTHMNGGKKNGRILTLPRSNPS
compound,measurement,setting,value
COc1cc2nccc(Oc3ccc(NC(=O)Nc4cc(C)on4)c(Cl)c3)c2cc1OC [TIVOZANIB],IC50,[1],> 1000 nM
same,Cmax,[2],484 ng/mL
same,inhibition in vivo at 1 mg/kg,[3],98.5%
same,IC50,[4],0.18 nM
same,Tmax,[5],3.5 h
same,inhibition,[6],Active
same,Vd/F,[7],1.29 L/kg
same,Tmax,[8],2.63 h
same,CL/F,[9],2.03 mL/min/kg
same,inhibition in vivo at 1 mg/kg,[10],95.9%
same,inhibition in vivo at 0.2 mg/kg,[11],77.2%
same,inhibition in vivo at 1 mg/kg,[12],> 100%
same,Activity,[13],20.7%
same,Cmax,[14],108 ng/mL
same,inhibition in vivo at 0.2 mg/kg,[15],90.6%
same,Activity,[16],15.7%
same,AUC(0-inf),[17],1640 ng·h/mL
same,IC50,[18],24 nM
same,Activity,[20],71.2%
same,Activity,[21],78.2%
same,inhibition in vivo at 0.2 mg/kg,[22],60.7%
